Here are results for one compound from paper PMC6448596 (Cell reports, 2019).

A word on the IC50: it is the concentration that gives 50% inhibition. The GI50 is the concentration giving 50% growth inhibition.

Molecules are shown by their SMILES.

Test [1] deals with MLL1 complex (Homo sapiens, UniProt P61964). Kind of test: MLL1 HMT assay. The class given is biochemical.
The subject of test [2] is K562 cells. The test can be described thus: Proliferation assay. The class given is cell-based. The note with it: Homo sapiens, K562, 72 h. An outline of the steps: (§1)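 CellTiter-Glo, 5,000 cells/well. Cells received 0.1% DMSO or at least five two-fold dilutions of test compound (top 50 μM, final DMSO 0.1%), in triplicate wells and ≥2 biological replicates, for 72 h at 37°C. Reagent was added after equilibration to RT, with 30 min dark incubation before luminescence. Signals were normalized to DMSO wells and GI50 obtained by curve fitting. Curve error bars are SEM.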

The test system of test [3] is THP-1 cells. The test can be described thus: Proliferation assay. The class given is cell-based. The note with it: Homo sapiens, THP-1, 72 h. Summed up: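 THP-1 cells were grown in RPMI-1640 with 0.05 mM 2-mercaptoethanol and 10% FBS. Cells were plated 5,000/well with ≥5 two-fold dilutions of test compound (top 50 μM, 0.1% DMSO final), in triplicate wells with ≥2 biological replicates.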

The test system of test [4] is HEL cells. The test can be described thus: Proliferation assay. The class given is cell-based. To be noted: Homo sapiens, 72 h. Summed up: as §1
In test [5] the test system is SET-2 cells. Kind of test: Proliferation assay. To be noted: Homo sapiens, SET-2, 72 h. Format: cell-based. Summed up: as §1
Test [6] relates to MONO-Mac-6 cells. The test can be described thus: Proliferation assay. Format: cell-based. The note with it: Homo sapiens, MONO-MAC-6, 72 h. Summed up:
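MONO-MAC-6 cells were maintained in RPMI with 10% FBS, non-essential amino acids and OPI supplement. CellTiter-Glo used 5,000 cells/well and ≥5 two-fold dilutions from 50 μM (0.1% DMSO final), in triplicate wells with ≥2 biological replicates, over 72 h at 37°C.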

The test system of test [7] is MA93 cells. The test can be described thus: Proliferation assay. Format: cell-based. To be noted: Homo sapiens, 72 h. Summed up:
(§2)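 CellTiter-Glo at 2,000 cells/well. MA93 Ras and MA93 FLT3/ITD were maintained in IMDM/20% FBS. Parental MA93 received IMDM/20% FBS plus 10 ng/mL human SCF, TPO, FLT3L, IL3 and IL6. Dosing used ≥5 two-fold dilutions from 50 μM top, 0.1% DMSO final, in triplicate wells with ≥2 biological replicates. Plates ran 72 h at 37°C, followed by 30 min reagent incubation at RT in the dark. GI50 came from DMSO-normalized luminescence.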

The test system of test [8] is MA93 Ras cells. Kind of test: Proliferation assay. The class given is cell-based. The note with it: Homo sapiens, MA9.3RAS, 72 h. An outline of the steps:
as §2

For test [9], the system named is RN2 cells. The test can be described thus: Proliferation assay. The class given is cell-based, murine. To be noted: Mus musculus, 72 h. An outline of the steps: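 Murine RN2 cells were seeded at 2,500/well and exposed to ≥5 two-fold dilutions (top 50 μM, 0.1% DMSO final) in triplicate wells, with ≥2 biological replicates, for 72 h. MTS reagent was added for 1.25 h at 37°C and absorbance read at 490 nm. Values were normalized to DMSO wells and GI50 fitted. Error bars are SEM.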

Test [10] concerns MV4:11 cells expressing shRNAs against p53. The test can be described thus: Proliferation assay in MV4:11 cells expressing p53 or scrambled shRNAs. The class given is cell-based. The note with it: Homo sapiens, MV4-11, 72 h, MV4:11 expressing p53 shRNA_941, 3-day treatment. An outline of the steps:
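Proliferation was measured in MV4:11 cells carrying scrambled, p53 sh_427 or p53 sh_941 shRNA. Cells received 3-day test compound treatment in a dose–response series, with GI50 derived from the curves.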

Test [11] has as its system MV4:11 cells. Kind of test: Cell cycle analysis. Format: cell-based, human. To be noted: 2 μM, up to 6 days. An outline of the steps:
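1 million cells were fixed dropwise in ice-cold 70% ethanol (≥2 h, […]) and stained with PI (10 μg/mL) plus RNase for 20 min at RT in the dark. Flow: ≥10,000 events, doublets excluded. Three biological replicates, SEM.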

Test [12] deals with PARP-1 cleavage in MV4:11 cells. The test can be described thus: Induction of PARP1 cleavage. Format: cell-based, human. The note with it: 2 μM. Summed up:
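MV4:11 cells were treated 1, 2, 3 or 6 days with 2 μM test compound, its negative control or 0.1% DMSO. Cleaved PARP-1 was detected by western blot, with histone H3 as loading reference.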

Test [13] has as its system protein synthesis in MV4:11 cells. The test can be described thus: Relative protein synthesis rates. The class given is cell-based, human. The note with it: MV4:11, 2 μM. An outline of the steps:
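Cycloheximide 30 min before OPP served as positive control; an OPP-free sample set background. Alexa647 signal was read by flow (≥10,000 events, doublets excluded). Biological triplicate, SEM.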

Test [14] concerns NPM1 localisation in MV4:11 cells. Kind of test: Nucleophosmin. Format: cell-based, human. To be noted: MV4:11, 4 μM, 3 days. Summed up: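 Cells were cytospun onto slides (100,000 cells, 800 rpm, 3 min) and immunostained for NPM. The per-cell nucleolar-to-nucleoplasmic NPM ratio was quantified from two biological replicates (SD). One-way ANOVA with Dunnett's test versus DMSO.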

Regarding `Cc1nc(F)ccc1-c1cc(Cn2ccn(C)c2=N)cc(C(=O)NCc2ccc(Cl)c(Cl)c2)c1` [Compound C6, N-(3,4-Dichlorobenzyl)-3-(6-fluoro-2-methylpyridin-3-yl)-5-((2-imino-3-methyl-2,3-dihydro-1H-imidazol-1-yl)methyl)benzamide], the “specificity of HMT inhibition among all MLL/SET complexes” value in test [1] is given as “specific for MLL1, with little activity against other MLL/SET family members”. Further, the “window of selectivity for MLL1 over other MLL/SET complexes” value in test [1] is given as ≥ 250 fold. Moreover, the IC50 in test [1] (MLL1 HMT IC50, H3 peptide as substrate) was ~0.02 µM. Further, the 50% growth inhibitory concentration (GI50) in test [2] is 25.4 ± 2.07 µM; in test [3], > 50 µM; in [4] it was > 50 µM; in test [5], > 50 µM; in test [6], 31.7 ± 2.32 µM; in test [7], 5.04 ± 0.431 µM. Moreover, the concentration for 50% growth inhibition (GI50) in test [8] came out at 20.8 ± 2.62 µM; in test [9] it was 11.2 ± 1.48 µM; in test [10] it was 15 µM. Besides, the “cell-cycle distribution, sub-G1 DNA content” value in test [11] is listed as “time-dependent increase in cells with a sub-G1 DNA content”. For the same compound, the “time to detection of cleaved PARP-1” value in test [12] was ≤ 24 h. Besides, the figures for the OPP incorporation result in [13] (1 day) and in test [13] (6 days) were “measurable reduction in OPP incorporation” and “roughly half of the cells in the C6-treated population incorporated OPP at levels similar to those of cells treated with CHX”, respectively. Further, in [14], the “NPM1 distribution, nucleolar stress” value is on record as “redistribution of nucleophosmin (NPM1) from the nucleolus to the nucleoplasm”.
